The text below walks through data of PubChem BioAssay.

Each structure is given as a SMILES string. Calls of active or inactive are those of the source.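 How the source made its calls, unless noted: active means Her2 level under about 52% in both replicate screens, with viability over 70% of control (limit read from the data); inconclusive means Her2 under the limit in one screen only, or viability under 70%; inactive means Her2 level above the set limit.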

For orientation: viability means a read-out of living cells in per cent, often relative to untreated cells. As a reminder, the inhibition is the change of the read-out against control, counted positive when it falls.

Assay [1] is described as follows: Her2 expression decrease, cell viability multiplex – SKBR3 breast tumor cells, AlphaScreen, ATP viability, primary screen (AID 461).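 On Her2 level: lower value means less Her2 protein in the cells.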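 On viability: percent of carrier control wells set as 100% viability.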 The following applies: SKBR3 Her2 protein level, 18-24 h, measured here: SKBR3 viability, ATP luminescence, at 10 µM. Background: In Alpha technology, singlet oxygen from a donor bead excites a nearby acceptor bead.
Assay [2] concerns the target Receptor tyrosine-protein kinase erbB-2 (Homo sapiens) (UniProt P04626). The assay is described as above. The following applies: 18-24 h, at 10 µM, stronger effect = lower value.
Assay [3] in a line: reduced viability of SK-BR-3 breast cancer cells – cell-based, 24 h, human, pilot screen (AID 572;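 active means viability at or below 10% of carrier control in both of two separate runs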;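 further: compound exposure lasted between 18 and 24 h rather than exactly 24 h; 100% = carrier-treated control wells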). The following applies: SK-BR-3 viability, CellTiter-Glo luminescence, at 10 µM, stronger effect = lower value. In general terms: Cellular ATP, detected with luciferase, serves as a proxy for viable cell number.
A short description of assay [4]: HUVEC growth inhibition – cell-based, human, primary screen (AID 575;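 active means viability at or below 30% in both replicate assays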;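 further: 100% = median of untreated cell wells with 0.1% DMSO on each plate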). To be noted: HUVEC proliferation, CellTiter-Glo luminescence, 72 h; at 10 µM; stronger effect = lower value. Summed up: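 System – primary HUVEC, no more than 12 passages · Medium – Low-serum (2% FBS) EBM, supplemented · Times – 72 h exposure, 37 °C, 5% CO2, 30 min RT equilibration · Measured by – luminescent ATP assay · Read-out – % viability relative to median vehicle-well signal on each plate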

Assay [5] can be described thus: H69AR cell proliferation blockers – human, duplicate replicates, primary screen (AID 580;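 active means viability at or under a set limit in both replicates, limit being median viability minus 3 SD, cut at about 48% in these data, passing the limit was not always enough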;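 further: 100% = mean luminescence of untreated wells and 0% = no signal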). To be noted: H69AR lung tumor cells viability, ATP luminescence, 72 h; at 10 µM; stronger effect = lower value.
The nature of assay [6]: MRP1 drug-resistance reversers in H69AR cells – cell-based, doxorubicin co-treatment, pilot screen (AID 601;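 active means viability loss from added drug above about 55%, and viability with drug at most 40%, in both replicates, limit read from the data, passing the limit was not always enough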). To be noted: CellTiter-Glo, 72 h, at 10 µM; for differential viability (reversal): stronger effect = higher value.
Assay [7] is described as follows: yeast transport mutant growth inhibition pilot in 384-well plates, post-Golgi transport modulator project (AID 636; in the data active means inhibition above about 31%). The following applies: absorbance 615 nm, about 18 h, stronger effect = higher value.
Assay [8] is described as follows: growth suppression of yeast trafficking mutant, preliminary HTS, modulators of trafficking downstream of Golgi apparatus project, 1536-format plate, OD 615 nm (AID 637; in the data active means inhibition above about 30%). The following applies: yeast transport mutant growth, absorbance 615 nm, 18 h; stronger effect = higher value.
Where [9] appears, read: H69AR cells + 2 uM doxorubicin, measured here: viability with 2 uM doxorubicin, stronger effect = lower value.
[10] abbreviates: H69AR cells, compound alone cytotoxicity.

Receptor tyrosine-protein kinase erbB-2 (Homo sapiens), sequence (P04626 whole entry, looked up): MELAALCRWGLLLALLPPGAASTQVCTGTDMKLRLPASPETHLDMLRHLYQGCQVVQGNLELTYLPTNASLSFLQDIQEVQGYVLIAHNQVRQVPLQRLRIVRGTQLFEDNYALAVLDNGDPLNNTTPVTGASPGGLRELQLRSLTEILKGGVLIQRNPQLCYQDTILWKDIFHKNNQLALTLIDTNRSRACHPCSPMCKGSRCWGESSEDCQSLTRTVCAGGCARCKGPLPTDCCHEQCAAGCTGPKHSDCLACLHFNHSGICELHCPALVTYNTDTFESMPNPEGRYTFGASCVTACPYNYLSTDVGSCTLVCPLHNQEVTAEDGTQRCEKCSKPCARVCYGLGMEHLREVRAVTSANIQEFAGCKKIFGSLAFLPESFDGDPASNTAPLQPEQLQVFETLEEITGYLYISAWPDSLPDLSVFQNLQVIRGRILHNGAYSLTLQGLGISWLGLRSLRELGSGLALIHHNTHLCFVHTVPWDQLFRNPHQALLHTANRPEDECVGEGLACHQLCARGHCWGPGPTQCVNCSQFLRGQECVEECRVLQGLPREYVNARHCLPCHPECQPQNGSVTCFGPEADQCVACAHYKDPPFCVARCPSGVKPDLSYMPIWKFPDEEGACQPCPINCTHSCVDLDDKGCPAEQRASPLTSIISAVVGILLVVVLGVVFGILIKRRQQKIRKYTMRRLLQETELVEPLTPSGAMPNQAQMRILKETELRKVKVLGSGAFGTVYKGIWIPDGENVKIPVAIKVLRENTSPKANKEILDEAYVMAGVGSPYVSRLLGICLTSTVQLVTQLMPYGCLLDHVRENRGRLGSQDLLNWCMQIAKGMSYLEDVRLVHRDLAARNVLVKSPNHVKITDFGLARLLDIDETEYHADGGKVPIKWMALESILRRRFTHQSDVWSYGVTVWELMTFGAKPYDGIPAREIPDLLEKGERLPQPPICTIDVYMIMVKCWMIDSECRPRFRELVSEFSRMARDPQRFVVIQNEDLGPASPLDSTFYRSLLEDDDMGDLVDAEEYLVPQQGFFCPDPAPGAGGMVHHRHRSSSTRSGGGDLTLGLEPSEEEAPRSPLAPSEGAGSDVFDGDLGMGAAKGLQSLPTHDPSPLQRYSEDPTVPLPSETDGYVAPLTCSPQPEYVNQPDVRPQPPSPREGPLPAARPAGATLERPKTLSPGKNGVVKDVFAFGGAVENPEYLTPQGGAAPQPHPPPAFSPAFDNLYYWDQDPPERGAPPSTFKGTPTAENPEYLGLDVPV

In the case of `Cc1cc(-n2c(C)cc(C(=O)CSc3nc4ccccc4c(=O)n3Cc3ccco3)c2C)no1`, the viability in assay [1] was 105%; in assay [3], 105% (inactive); in assay [4], 92.2% (inactive); in assay [5], 93.8% (inactive); in assay [6] (setting [9]), 89.7%; in assay [6] (setting [10]) it was 93.8%. In addition, the Her2 level in assay [2] is 83.5% (inactive). Moreover, the differential viability (reversal) in assay [6] (H69AR cells + 2 uM doxorubicin) was 4.09% (inactive). The inhibition in assay [7] is -6.8% (inactive); in assay [8] it was -1.43% (inactive).

Consider `C=CCSc1nnc(-c2ccccc2NC(C)=O)c(=O)[nH]1`, for which the viability was 106% in assay [1]; 106% (inactive) in assay [3]; 105% (inactive) in assay [4]; 93% (inactive) in assay [5]; 83.4% in assay [6] (setting [9]); 93% in assay [6] (setting [10]). For the same compound, the Her2 level in assay [2] is 105% (inactive). Further, the differential viability (reversal) in assay [6] (H69AR cells + 2 uM doxorubicin) is 9.55% (inactive). For the same compound, the results for the inhibition in assay [7] and in assay [8] were -3.03% (inactive) and -0.36% (inactive), respectively.

Regarding `CCn1c(=O)cc(SCC(=O)N2CCN(C3CCCCC3)CC2)c2ccccc21`, the viability in assay [1] was 88.5%; in assay [3], 88.5% (inactive); in assay [4] it was 79.2% (inactive); in assay [5], 83.5% (inactive); in assay [6] (setting [9]) it was 76.5%; in assay [6] (setting [10]), 83.5%. In addition, the Her2 level in assay [2] was 77% (inactive). In assay [6] (H69AR cells + 2 uM doxorubicin), the differential viability (reversal) was 7.01% (inactive). Further, the values for the inhibition in assay [7] and in assay [8] were -0.92% (inactive) and 0.18% (inactive), respectively.

As for `O=C(Nc1ccc2c(c1)nc1n2CCSC1)c1ccccc1`, the viability in assay [1] was 97%; in assay [3], 97% (inactive); in assay [4] it was 108% (inactive); in assay [5], 92.7% (inactive); in assay [6] (setting [9]), 76.8%; in assay [6] (setting [10]), 92.7%. In addition, the Her2 level in assay [2] was 114% (inactive). Moreover, the differential viability (reversal) in assay [6] (H69AR cells + 2 uM doxorubicin) is 15.9% (inactive). The inhibition in assay [7] is -0.26% (inactive); in assay [8] it was -6% (inactive).

For the compound `COc1ccc(N(CC(=O)NCCSC(C)(C)C)S(C)(=O)=O)c(OC)c1`, the viability was 91% in assay [1]; 91% (inactive) in assay [3]; 106% (inactive) in assay [4]; 92.8% (inactive) in assay [5]; 101% in assay [6] (setting [9]); 92.8% in assay [6] (setting [10]). Moreover, in assay [2], the Her2 level is 97.5% (inactive). Moreover, the differential viability (reversal) in assay [6] (H69AR cells + 2 uM doxorubicin) was -8.27% (inactive). Further, the figures for the inhibition in assay [7] and in assay [8] were 1.04% (inactive) and 2.62% (inactive), respectively.

Regarding `O=C(O)CCc1ccc(-c2ccc(F)cc2)n1CC(=O)O`, the viability was 94.5% in assay [1]; 94.5% (inactive) in assay [3]; 106% (inactive) in assay [4]; 98% (inactive) in assay [5]; 87.2% in assay [6] (setting [9]); 98% in assay [6] (setting [10]). In assay [2], the Her2 level was 87% (inactive). Further, the differential viability (reversal) in assay [6] (H69AR cells + 2 uM doxorubicin) is 10.8% (inactive). The values for the inhibition in assay [7] and in assay [8] were -7.12% (inactive) and -1.43% (inactive), respectively.

For the compound `COc1ccc(C2=NO[C@@H]3C(=O)N(c4cccc(C)c4C)C(=O)[C@H]23)cc1OC`, the viability in assay [1] was 104%; in assay [3] it was 104% (inactive); in assay [4], 97.7% (inactive); in assay [5], 91.5% (inactive); in assay [6] (setting [9]), 99.5%; in assay [6] (setting [10]), 91.5%. Further, in assay [2], the Her2 level was 106% (inactive). In addition, the differential viability (reversal) in assay [6] (H69AR cells + 2 uM doxorubicin) is -7.95% (inactive). Also, the inhibition in assay [7] is 4.29% (inactive); in assay [8], -3.49% (inactive).

Turning to `CC1=C(C(N)=O)C(c2cccnc2)n2nc(SCc3ccccc3Cl)nc2N1` (stereo not given), the viability in assay [1] is 79%; in assay [3] it was 79% (inactive); in assay [4] it was 87.6% (inactive); in assay [5] it was 98.7% (inactive); in assay [6] (setting [9]), 84%; in assay [6] (setting [10]) it was 98.7%. Further, the Her2 level in assay [2] was 94.5% (inactive). Besides, the differential viability (reversal) in assay [6] (H69AR cells + 2 uM doxorubicin) was 14.7% (inactive). The inhibition in assay [7] was -9.05% (inactive); in assay [8], -3.77% (inactive).

Turning to `Cc1ccc2[nH]c(=O)c(CN(Cc3ccc4c(c3)OCO4)Cc3nnnn3Cc3ccco3)cc2c1`, the viability was 102% in assay [1]; 102% (inactive) in assay [3]; 106% (inactive) in assay [4]; 88.9% (inactive) in assay [5]; 92.6% in assay [6] (setting [9]); 88.9% in assay [6] (setting [10]). In assay [2], the Her2 level was 93% (inactive). In addition, the differential viability (reversal) in assay [6] (H69AR cells + 2 uM doxorubicin) is -3.68% (inactive). Moreover, the inhibition is -2.99% (inactive) in assay [7] and -3.49% (inactive) in assay [8].

On to `O=C(NCC(c1cccnc1)N1CCOCC1)c1ccco1` (stereo not given), for which the viability is 97% in assay [1]; 97% (inactive) in assay [3]; 106% (inactive) in assay [4]; 98.9% (inactive) in assay [5]; 90.6% in assay [6] (setting [9]); 98.9% in assay [6] (setting [10]). The Her2 level in assay [2] is 71% (inactive). Also, the differential viability (reversal) in assay [6] (H69AR cells + 2 uM doxorubicin) was 8.38% (inactive). Besides, the inhibition in assay [7] is -4.87% (inactive); in assay [8], 1.17% (inactive).

Turning to `COC(=O)CCSCc1cn2cc(Cl)ccc2n1`, the viability was 120% in assay [1]; 120% (inactive) in assay [3]; 87.3% (inactive) in assay [4]; 99.5% (inactive) in assay [5]; 98.2% in assay [6] (setting [9]); 99.5% in assay [6] (setting [10]). For the same compound, in assay [2], the Her2 level was 106% (inactive). Besides, in assay [6] (H69AR cells + 2 uM doxorubicin), the differential viability (reversal) is 1.26% (inactive). The inhibition in assay [7] was -8% (inactive); in assay [8] it was -9.84% (inactive).

On to `CCOc1cc(C2C(C#N)=C(N)OC(C)=C2C(C)=O)cc(Br)c1O` (stereo not given), for which the viability in assay [1] is 114%; in assay [3], 114% (inactive); in assay [4], 120% (inactive); in assay [5] it was 90.3% (inactive); in assay [6] (setting [9]), 84.2%; in assay [6] (setting [10]), 90.3%. Also, the Her2 level in assay [2] was 91% (inactive). In addition, the differential viability (reversal) in assay [6] (H69AR cells + 2 uM doxorubicin) was 6.05% (inactive). In addition, the figures for the inhibition in assay [7] and in assay [8] were -5.95% (inactive) and -6.83% (inactive), respectively.

For `CC(C)CNC(=O)C1C2C=CC(C2)C1C(=O)O` (stereo not given), the viability in assay [1] is 96%; in assay [3] it was 96% (inactive); in assay [4], 108% (inactive); in assay [5], 111% (inactive); in assay [6] (setting [9]), 102%; in assay [6] (setting [10]), 111%. In assay [2], the Her2 level is 96% (inactive). Further, the differential viability (reversal) in assay [6] (H69AR cells + 2 uM doxorubicin) is 9.12% (inactive). The inhibition in assay [7] is -1.33% (inactive); in assay [8] it was -1.77% (inactive).

In the case of `Cc1cccc(N2CCN(C(=O)c3cc4c(=O)[nH]c5ccccc5c4n3C)CC2)c1C`, the viability in assay [1] was 72.5%; in assay [3], 72.5% (inactive); in assay [4], 65.5% (inactive); in assay [5], 95.9% (inactive); in assay [6] (setting [9]), 82.9%; in assay [6] (setting [10]), 95.9%. The Her2 level in assay [2] was 57.5% (inactive). In assay [6] (H69AR cells + 2 uM doxorubicin), the differential viability (reversal) was 13% (inactive). Also, the inhibition was -3.33% (inactive) in assay [7] and 11% (inactive) in assay [8].

On to `CCOc1ccc(CSC(CC(=O)O)C(=O)O)cc1` (stereo not given), for which the viability in assay [1] is 90%; in assay [3], 90% (inactive); in assay [4], 84.1% (inactive); in assay [5], 84.2% (inactive); in assay [6] (setting [9]) it was 86.8%; in assay [6] (setting [10]), 84.2%. Moreover, the Her2 level in assay [2] is 83.5% (inactive). Moreover, in assay [6] (H69AR cells + 2 uM doxorubicin), the differential viability (reversal) is -2.67% (inactive). In addition, the inhibition is -3.29% (inactive) in assay [7] and 0.55% (inactive) in assay [8].

For `Cc1cc2c(s1)c1cnn(CC(=O)NCCc3ccccc3)c(=O)c1n2C`, the viability in assay [1] was 120%; in assay [3] it was 120% (inactive); in assay [4] it was 118% (inactive); in assay [5], 87.1% (inactive); in assay [6] (setting [9]), 82%; in assay [6] (setting [10]), 87.1%. Moreover, the Her2 level in assay [2] was 98.5% (inactive). Also, the differential viability (reversal) in assay [6] (H69AR cells + 2 uM doxorubicin) is 5.06% (inactive). Further, the inhibition in assay [7] was -5.81% (inactive); in assay [8] it was -3.5% (inactive).
